ChEMBL document CHEMBL5724801, “EUbOPEN Chemogenomics Library - Multiplex” (2024)
Where “and” joins values, the source holds several entries; their conditions need not be identical. Equal entries are not always repeated.

Key:
[1] = tested on: HEK-293T; assay: Multiplex assay against HEK293T; format: toxicity, cell-based; conditions: human
How it was run: (§1)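 With compound added, live cells were imaged on a CQ1 microscope at 37°C and 5% CO2; staining with Hoechst33342, BioTracker Green Microtubule Cytoskeleton Dye, MitoTracker Red and Annexin V Alexa Fluor 680 had been done at seeding. The CellPathfinder machine-learning gating scheme split cells into Hoechst high-intensity objects or normal cells, normal cells into healthy, pyknosed or fragmented nuclei, and pyknosed cells into mitotic or apoptotic. The tubulin, mitochondrial-mass and membrane-permeability phenotypes are per cents of healthy-nucleus cells.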

[2] = tested on: U2OS; assay: Multiplex assay against U2OS; format: toxicity, cell-based; conditions: human; how it was run: as §1
[3] = 24 h, 1 µM, compound concentration 1 uM
[4] = 24 h, 10 µM, compound concentration 10 uM
[5] = 48 h, 1 µM, compound concentration 1 uM
[6] = 48 h, 10 µM, compound concentration 10 uM
[7] = 12 h, 1 µM, compound concentration 1 uM
[8] = 12 h, 10 µM, compound concentration 10 uM

Cc1cccc(F)c1C(=O)Nc1cnc(-c2cc3c(cc2Cl)OC(F)(F)O3)cn1 [ZEGOCRACTIN]
Population Mitotic Cells (%) [1, 3]: 76.38% and 85.47% | Population Normal (%) [1, 3]: 99.6% and 100% | Population Pyknosed Nuclei (%) [1, 3]: 25.66% and 71.34% | Population Tubulin-Different-Phenotype (%) [1, 3]: 10.78% and 17.07% | Population Apoptotic (%) [1, 4]: 34.16% and 33.09% | Population Fragmented Nuclei (%) [1, 4]: 0.76% and 3.75% | Population Hoechst High Intensity Objects (%) [1, 4]: 0.75% and 0% | Population Membrane Permeable-Phenotype (%) [1, 4]: 0% | Population Mitochondria Different-Phenotype (%) [1, 4]: 52.48% and 27.78% | Population Mitotic Cells (%) [1, 4]: 65.84% and 66.91% | Population Normal (%) [1, 4]: 99.25% and 100% | Population Pyknosed Nuclei (%) [1, 4]: 60.98% and 85% | Total Cell Count [1, 4]: 266 and 160 | Population Apoptotic (%) [1, 5]: 9.86% and 16.85% | Population Fragmented Nuclei (%) [1, 5]: 5.17% and 0.94% | Population Healthy Nuclei (%) [1, 5]: 80.45% and 57.08% | Population Hoechst High Intensity Objects (%) [1, 5]: 0% and 0.47% | Population Membrane Permeable-Phenotype (%) [1, 5]: 4.53% and 2.48% | Population Mitochondria Different-Phenotype (%) [1, 5]: 22.67% and 22.31% | Population Mitotic Cells (%) [1, 5]: 90.14% and 83.15% | Population Normal (%) [1, 5]: 100% and 99.53% | Population Pyknosed Nuclei (%) [1, 5]: 14.39% and 41.98% | Population Apoptotic (%) [1, 6]: 30.82% and 29% | Population Fragmented Nuclei (%) [1, 6]: 1.98% and 3.11% | Population Healthy Nuclei (%) [1, 6]: 61.88% and 34.78% | Population Hoechst High Intensity Objects (%) [1, 6]: 0.49% and 2.42% | Population Membrane Permeable-Phenotype (%) [1, 6]: 2% and 0% | Population Mitochondria Different-Phenotype (%) [1, 6]: 76.4% and 44.64% | Population Mitotic Cells (%) [1, 6]: 69.18% and 71% | Population Normal (%) [1, 6]: 99.51% and 97.58% | Population Pyknosed Nuclei (%) [1, 6]: 36.14% and 62.11% | Total Cell Count [1, 6]: 406 and 165 | Population Apoptotic (%) [2, 7]: 54.76% and 21.05% | Population Fragmented Nuclei (%) [2, 7]: 1.87% and 5.79% | Population Healthy Nuclei (%) [2, 7]: 86.93% and 78.51% | Population Hoechst High Intensity Objects (%) [2, 7]: 0% | Population Membrane Permeable-Phenotype (%) [2, 7]: 0.61% and 6.32% | Population Mitochondria Different-Phenotype (%) [2, 7]: 0% and 12.63% | Population Mitotic Cells (%) [2, 7]: 45.24% and 78.95% | Population Normal (%) [2, 7]: 100% | Population Pyknosed Nuclei (%) [2, 7]: 11.2% and 15.7% | Population Tubulin-Different-Phenotype (%) [2, 7]: 0.61% and 0% | Population Apoptotic (%) [2, 8]: 37.66% and 30.95% | Population Fragmented Nuclei (%) [2, 8]: 0.97% and 1.07% | Population Healthy Nuclei (%) [2, 8]: 80.39% and 76.47% | Population Hoechst High Intensity Objects (%) [2, 8]: 0.24% and 0% | Population Membrane Permeable-Phenotype (%) [2, 8]: 0.6% and 8.39% | Population Mitotic Cells (%) [2, 8]: 62.34% and 69.05% | Population Normal (%) [2, 8]: 99.76% and 100% | Population Pyknosed Nuclei (%) [2, 8]: 18.64% and 22.46% | Population Tubulin-Different-Phenotype (%) [2, 8]: 3.01% and 4.9% | Total Cell Count [2, 8]: 414 and 187 | Population Apoptotic (%) [2, 3]: 49.12% and 21.74% | Population Fragmented Nuclei (%) [2, 3]: 2.5% and 3.68% | Population Healthy Nuclei (%) [2, 3]: 86.54% and 82.21% | Population Hoechst High Intensity Objects (%) [2, 3]: 0% | Population Membrane Permeable-Phenotype (%) [2, 3]: 0.22% and 5.22% | Population Mitochondria Different-Phenotype (%) [2, 3]: 0.22% and 7.46% | Population Mitotic Cells (%) [2, 3]: 50.88% and 78.26% | Population Normal (%) [2, 3]: 100% | Population Pyknosed Nuclei (%) [2, 3]: 10.96% and 14.11% | Population Tubulin-Different-Phenotype (%) [2, 3]: 0.89% and 0.75% | Population Apoptotic (%) [2, 4]: 37.72% and 34.92% | Population Fragmented Nuclei (%) [2, 4]: 3.21% and 2.36% | Population Healthy Nuclei (%) [2, 4]: 75.24% and 67.92% | Population Hoechst High Intensity Objects (%) [2, 4]: 0% | Population Membrane Permeable-Phenotype (%) [2, 4]: 2.76% and 6.94% | Population Mitotic Cells (%) [2, 4]: 62.28% and 65.08% | Population Normal (%) [2, 4]: 100% | Population Pyknosed Nuclei (%) [2, 4]: 21.55% and 29.72% | Population Tubulin-Different-Phenotype (%) [2, 4]: 2.76% and 2.78% | Total Cell Count [2, 4]: 529 and 212 | Population Apoptotic (%) [2, 5]: 35.96% and 56% | Population Fragmented Nuclei (%) [2, 5]: 3.36% and 3.03% | Population Healthy Nuclei (%) [2, 5]: 87.83% and 87.5% | Population Hoechst High Intensity Objects (%) [2, 5]: 0% | Population Membrane Permeable-Phenotype (%) [2, 5]: 1.69% and 2.6% | Population Mitochondria Different-Phenotype (%) [2, 5]: 0.34% and 5.63% | Population Mitotic Cells (%) [2, 5]: 64.04% and 44% | Population Normal (%) [2, 5]: 100% | Population Pyknosed Nuclei (%) [2, 5]: 8.8% and 9.47% | Population Tubulin-Different-Phenotype (%) [2, 5]: 1.58% and 0.43% | Population Apoptotic (%) [2, 6]: 51.14% and 60.82% | Population Fragmented Nuclei (%) [2, 6]: 5.7% and 6.6% | Population Healthy Nuclei (%) [2, 6]: 63.11% and 59.72% | Population Hoechst High Intensity Objects (%) [2, 6]: 0.14% and 0% | Population Membrane Permeable-Phenotype (%) [2, 6]: 2.48% and 8.72% | Population Mitotic Cells (%) [2, 6]: 48.86% and 39.18% | Population Normal (%) [2, 6]: 99.86% and 100% | Population Pyknosed Nuclei (%) [2, 6]: 31.2% and 33.68% | Population Tubulin-Different-Phenotype (%) [2, 6]: 4.97% and 4.65% | Total Cell Count [2, 6]: 703 and 288
